The values that follow come from ChEMBL document CHEMBL5150022, “Small Molecule Inhibitors of Lymphocyte Perforin as Focused Immunosuppressants for Infection and Autoimmunity” (J Med Chem, 2022).

For data set [1], the target named is T1, Perforin-1 (Mus musculus) (UniProt P10820).
T1 sequence (whole entry): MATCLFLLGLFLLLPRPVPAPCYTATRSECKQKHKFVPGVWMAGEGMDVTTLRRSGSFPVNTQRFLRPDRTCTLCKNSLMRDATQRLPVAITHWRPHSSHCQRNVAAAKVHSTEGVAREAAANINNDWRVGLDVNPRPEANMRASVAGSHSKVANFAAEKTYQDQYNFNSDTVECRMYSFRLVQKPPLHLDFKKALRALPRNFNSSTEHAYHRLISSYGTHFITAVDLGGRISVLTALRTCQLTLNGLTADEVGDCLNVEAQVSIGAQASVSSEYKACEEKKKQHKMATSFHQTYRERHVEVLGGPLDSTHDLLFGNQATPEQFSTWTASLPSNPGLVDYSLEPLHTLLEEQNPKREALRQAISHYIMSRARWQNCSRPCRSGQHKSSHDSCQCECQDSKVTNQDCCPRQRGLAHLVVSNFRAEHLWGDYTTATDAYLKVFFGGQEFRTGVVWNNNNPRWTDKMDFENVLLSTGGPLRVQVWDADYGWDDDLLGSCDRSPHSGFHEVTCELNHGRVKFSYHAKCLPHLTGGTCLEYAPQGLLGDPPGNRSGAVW
As to the kind of experiment: Inhibition of mouse Perforin-1 in Natural killer cell at 20 uM relative to control.

The target of data set [2] is T2, Perforin-1 (Homo sapiens) (UniProt P14222).
T2 sequence (whole entry): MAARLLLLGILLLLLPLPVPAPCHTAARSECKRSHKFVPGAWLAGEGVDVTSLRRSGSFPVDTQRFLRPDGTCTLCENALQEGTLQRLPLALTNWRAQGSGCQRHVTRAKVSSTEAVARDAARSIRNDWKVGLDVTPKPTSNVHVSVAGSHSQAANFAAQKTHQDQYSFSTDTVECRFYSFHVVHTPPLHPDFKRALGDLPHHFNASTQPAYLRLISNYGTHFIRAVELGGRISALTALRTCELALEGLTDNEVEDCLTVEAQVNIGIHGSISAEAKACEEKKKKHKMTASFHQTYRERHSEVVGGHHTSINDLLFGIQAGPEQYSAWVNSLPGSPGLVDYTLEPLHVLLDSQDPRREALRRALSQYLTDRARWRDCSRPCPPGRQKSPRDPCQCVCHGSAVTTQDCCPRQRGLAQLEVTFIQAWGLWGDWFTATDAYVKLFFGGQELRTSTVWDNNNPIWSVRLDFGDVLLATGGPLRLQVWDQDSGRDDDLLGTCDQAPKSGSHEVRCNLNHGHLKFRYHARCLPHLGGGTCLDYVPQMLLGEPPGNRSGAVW
As to the kind of experiment: Inhibition of Perforin-1 in human Jurkat cells at 20 uM incubated for 4 hrs relative to control. Format: cell-based.

Data set [3] is described as follows: Inhibition of Perforin-1 in sheep red blood cells incubated for 30 mins. The data set is classed as cell-based, Ovis aries. The conditions noted are these: rbc. The method in brief: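 Recombinant mouse perforin-mediated lysis of sheep red blood cells, read as turbidity change by absorbance at 650 nm. Compounds first tested at a single 20 μM point, then at 100, 20, 4, 0.8 and 0.16 μM to give IC₅₀. Hits were rechecked with 0.1% BSA.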

In data set [4] the target is T2, Perforin-1 (Homo sapiens). Put plainly: Inhibition of Perforin-1 in human KHYG-1 cells assessed as unbound concentration. The data set is classed as cell-based. The method in brief:
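KHYG1 NK cell killing of ⁵¹Cr-labelled K562 targets; IC₉₀ determined. Compound binding to proteins in the assay medium was measured and used to estimate the unbound IC₉₀.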

Data set [5] can be described thus: Plasma protein binding in mouse. The conditions noted are these: read-out: PPB (converted). The data set is classed as ADME, cell-free.
Data set [6] is described as follows: Toxicity in C57BL/6 mouse assessed as animal survival at 100 mg/kg, po measured for 2 days. Format: organism-based. The conditions noted are these: in vivo, time 2 day, read-out: Activity.
The nature of data set [7]: Elimination half life in mouse plasma at 10 to 160 mg/kg, po measured for 24 hrs. The data set is classed as ADME, organism-based. The conditions noted are these: dose 10-160 mg/kg, read-out: beta t1/2 (converted).
Data set [8] in a line: Toxicity in C57BL/6 mouse assessed as effect on aspartate transaminase level at 100 mg/kg, po measured for 2 days. Format: organism-based. As to conditions: in vivo, 48 h, time 2 day.
Data set [9] is described as follows: Antiproliferative activity against human KHYG-1 at 20 uM incubated for 20 mins. Format: functional.
Data set [10] is described as follows: Stability in human plasma incubated for 24 hrs by HPLC analysis. The data set is classed as ADME, cell-free. The conditions noted are these: read-out: Stability. In a few lines: (§1)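 Compound incubated in human or mouse plasma at 37 °C for 24 h; parent remaining quantified by HPLC.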
Data set [11] is described as follows: Stability in mouse plasma incubated for 24 hrs by HPLC analysis. The conditions noted are these: read-out: Stability. Format: ADME, cell-free. The method in brief: as §1
In data set [12] the target is T2, Perforin-1 (Homo sapiens). Put plainly: Inhibition of Perforin-1 in human Natural killer cells at 20 uM incubated after 24 hrs relative to control. As to conditions: Natural killer cell, time 4.0 hrs, in the assay text read “after 4 hrs” for “after 24 hrs”. The data set is classed as cell-based. The method in brief:
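Human KHYG1 NK cells plus medium coincubated with inhibitor at 20 μM final, or 5 μM in one case. ⁵¹Cr-labelled K562 leukaemia targets added; lysis measured by ⁵¹Cr release after 4 h. Effector NK cell viability measured 24 h later.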

Data set [13] is described as follows: Cytotoxicity against human Natural killer cells at 20 uM. As to conditions: natural killer cell.
Data set [14] can be described thus: Cytotoxicity against human Natural killer cells assessed as reduction in cell viability at 20 uM.
The nature of data set [15]: Mutagenicity in Salmonella typhimurium TA100 by AMES test. The data set is classed as toxicity, Salmonella enterica subsp. enterica serovar Typhimurium.
The subject of data set [16] is Brain. Put plainly: Anti-neuroinflammation in LPS-induced mouse brain assessed as reduction in caspase-3/7 production at 250 microg/kg administered for 3 days. The data set is classed as functional. Also noted: scale not given: the % may be the effect or the level left. The conditions noted are these: dose 250 µg/kg; time 3 day.
The subject of data set [17] is Brain. Put plainly: Anti-neuroinflammation in LPS-induced mouse brain assessed as reduction in prostaglandin E2 production at 250 microg/kg administered for 3 days. As to conditions: dose 250 µg/kg; time 3 day. Also noted: scale not given: the % may be the effect or the level left. Format: functional.
For the next data set, the target named is Acetylcholinesterase (Homo sapiens, UniProt P22303). Put plainly: Inhibition of AChE (unknown origin).
Sequence of Acetylcholinesterase (P22303 whole entry): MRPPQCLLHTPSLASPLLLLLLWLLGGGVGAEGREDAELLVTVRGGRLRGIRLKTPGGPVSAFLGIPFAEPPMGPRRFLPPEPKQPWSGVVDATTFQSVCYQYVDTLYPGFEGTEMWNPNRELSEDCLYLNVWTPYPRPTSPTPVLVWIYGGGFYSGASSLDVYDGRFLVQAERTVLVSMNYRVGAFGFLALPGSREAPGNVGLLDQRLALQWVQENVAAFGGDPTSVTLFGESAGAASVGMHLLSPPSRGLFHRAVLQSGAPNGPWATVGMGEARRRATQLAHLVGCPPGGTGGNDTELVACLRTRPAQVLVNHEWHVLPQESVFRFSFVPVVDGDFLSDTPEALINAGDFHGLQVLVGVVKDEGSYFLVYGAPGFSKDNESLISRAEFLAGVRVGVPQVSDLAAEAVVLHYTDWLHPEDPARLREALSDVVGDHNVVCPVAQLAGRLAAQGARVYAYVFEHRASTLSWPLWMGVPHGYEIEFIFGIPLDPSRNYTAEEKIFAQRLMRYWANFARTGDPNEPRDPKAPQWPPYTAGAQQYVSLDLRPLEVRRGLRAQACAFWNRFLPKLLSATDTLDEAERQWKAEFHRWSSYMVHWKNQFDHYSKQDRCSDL
Data set [18] deals with Beta-secretase 1 (Homo sapiens) (UniProt P56817). As to the kind of experiment: Inhibition of BACE1 (unknown origin) at 1 uM relative to control.
Sequence of Beta-secretase 1 (Homo sapiens) (P56817 whole entry): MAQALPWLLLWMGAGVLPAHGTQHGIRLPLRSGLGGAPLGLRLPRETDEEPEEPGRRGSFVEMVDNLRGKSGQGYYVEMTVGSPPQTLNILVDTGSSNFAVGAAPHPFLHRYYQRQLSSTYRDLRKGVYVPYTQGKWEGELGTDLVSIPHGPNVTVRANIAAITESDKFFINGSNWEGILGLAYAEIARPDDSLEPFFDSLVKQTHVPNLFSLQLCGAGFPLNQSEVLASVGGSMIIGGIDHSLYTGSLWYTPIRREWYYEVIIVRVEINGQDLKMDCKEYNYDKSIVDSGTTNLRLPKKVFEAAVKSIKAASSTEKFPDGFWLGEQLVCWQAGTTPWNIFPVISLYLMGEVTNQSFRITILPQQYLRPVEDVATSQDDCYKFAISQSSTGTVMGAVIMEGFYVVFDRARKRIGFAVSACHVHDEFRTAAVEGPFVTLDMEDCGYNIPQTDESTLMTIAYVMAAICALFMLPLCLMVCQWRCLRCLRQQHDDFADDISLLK
Data set [19] in a line: Reversal of Perforin-1 dependent NK-cell mediated graft rejection in human KHYG-1 cells assessed as reduction in perforin-1 activity at 90 mg/kg for 24 days relative to control. The data set is classed as functional. Also on record: scale not given: the % may be the effect or the level left. As to conditions: time 24 day.

Values joined by “and” are separate entries in the source; they are usually repeats but may differ in a detail not shown here. Equal entries are not always repeated.

`O=C1NC(=S)N/C1=C/c1ccc(-c2ccc3c(c2)CCNC3=O)s1`: the inhibition in [1] is 60%; in [2] it was 98%. Further, the IC50 in data set [3] is 14.7 µM.
In the case of `CN1Cc2cc(-c3ccc(-c4cncc(NS(=O)(=O)c5ccccc5[N+](=O)[O-])c4)s3)ccc2C1=O`, in data set [4], the concentration for an effect of 90% (IC90) was determined as 0.77 µM. Further, the fraction unbound in [5] was 0.002. For the same compound, in data set [6], the survival at 48 h came to 100%. Besides, the half-life in [7] was 2.4 h. The Activity in data set [8] turned out to be 60%.
Regarding `NC(=O)c1ccc(-c2ccc(-c3ccc4c(c3)COC4=O)s2)cc1`, the inhibition in data set [2] is 52%; in [12] it was 63%. Besides, the Activity was 70% in data set [9]; 38% and 63% in [13]; 90% in [14]. Besides, it took 13.2 µM to reach half-maximal inhibition in [3] (IC50). The remaining at 24 h came to 46% in [10] and 75% in [11].
`CNC(=O)c1ccc(-c2c(C#N)c(N)n3c(nc4ccccc43)c2C#N)cc1` showed an inhibition in [2] of 91%. For the same compound, the Activity in data set [9] was 84%. This compound also gave a half-maximal inhibitory concentration (IC50) in data set [3] of 1.04 µM.
Compound `Cc1cc2c(c(=S)[nH]1)C(=O)O/C2=C\c1ccc(C)o1` had an inhibition in [2] of 100%. Moreover, the IC50 in data set [15] was determined as 3.4 µM; in data set [3], 9.7 µM.
In the case of `O=C1NC(=S)N/C1=C/c1ccc(-c2ccc3c(c2)COC3=O)o1`, the inhibition in data set [2] was 99%. The compound further had an IC50 in [3] of 7.2 µM.
`Cc1cc2c(c(=S)[nH]1)C(=O)O/C2=C\c1cc2ccccc2s1` registered an inhibition in data set [2] of 63%. Moreover, the Activity in data set [9] was 89%. Also, the IC50 in data set [3] came out at 0.97 µM.
Take `O=C1OCc2cc(-c3ccc(-c4ccc(CO)cc4)s3)ccc21`: the Activity is on record as 63% in the data set with Brain [16] and 55% in the data set on Brain [17]. The same compound displayed an IC50 against Acetylcholinesterase of 8 µM. In data set [18], this compound returned an inhibition of 72%.
`NC(=O)c1ccc(-c2ccc(-c3ccc4c(c3)COC4=O)s2)cn1`: the Activity is listed as 80% in [13] and 82% in data set [14].
`COc1ncc(-c2ccc(-c3cnc4c(c3)CN(C)C4=O)s2)cc1NS(=O)(=O)c1ccc(F)cc1F`: the Activity in data set [19] is recorded as 66%.
